Calls of active or inactive are those of the source. The calls are words filed in the database; no cut-off is given here.
Tests used:
Format in all cases: functional
DU-145 = test: Growth inhibition of human DU145 cells after 48 hrs by SRB assay; details: DU-145, 48 h
Method in brief: (§1)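 NCI 60-cell-line screen: after preliminary screening, tested at five dose concentrations on 59 human tumour lines covering leukemia, lung, colon, CNS, melanoma, ovarian, renal, prostate and breast.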

MDA-MB-435 = test: Growth inhibition of human MDA-MB-435 cells after 48 hrs by SRB assay; details: MDA-MB-435, 48 h; method in brief: as §1
MCF7 [1] = test: Cell cycle arrest in human MCF7 cells assessed as accumulation at G1 phase at 4 uM after 24 hrs by FACS analysis (reference value: 58.33%)
NCI-H322M = test: Growth inhibition of human NCI-H322M cells after 48 hrs by SRB assay; method in brief: as §1
PC-3 [2] = test: Growth inhibition of human PC3 cells after 48 hrs by SRB assay; details: PC-3, 48 h; method in brief: as §1
SK-MEL-5 = test: Growth inhibition of human SK-MEL-5 cells after 48 hrs by SRB assay; details: SK-MEL-5, 48 h
Method in brief: (§2)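 NCI 60-cell-line panel, five-dose testing after preliminary screen; sulforhodamine B protein assay in DMEM with 10% FBS, 37 °C, 5% CO2, 100% humidity. Cells seeded and incubated 24 h before compound addition, then exposed 48 h. Absorbance read at 560 nm; growth percentage relative to control wells; GI50 taken as concentration giving 50% growth inhibition.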

Malme-3M = test: Growth inhibition of human MALME-3M cells after 48 hrs by SRB assay; method in brief: as §1
SF-295 = test: Growth inhibition of human SF295 cells after 48 hrs by SRB assay; details: SF-295, 48 h; method in brief: as §2
NCI-H23 = test: Growth inhibition of human NCI-H23 cells after 48 hrs by SRB assay; details: NCI-H23, 48 h; method in brief: as §1
OVCAR-8 = test: Growth inhibition of human OVCAR8 cells after 48 hrs by SRB assay; details: OVCAR-8, 48 h; method in brief: as §1
SW-620 = test: Growth inhibition of human SW620 cells after 48 hrs by SRB assay; method in brief: as §2
MDA-MB-231 = test: Growth inhibition of human MDA-MB-231 cells after 48 hrs by SRB assay; details: MDA-MB-231, 48 h; method in brief: as §1
SN12C = test: Growth inhibition of human SN12C cells after 48 hrs by SRB assay; method in brief: as §2
PC-3 [3] = test: Cytotoxicity against human PC3 cells after 48 hrs assessed as inhibition of cell growth at 10 uM after 48 hrs by SRB assay relative to control; details: PC-3, 48 h, read-out: GI
Method in brief: (§3)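 SRB protein assay in DMEM with 10% FBS at 37 °C, 5% CO2, 100% relative humidity. Cells seeded in 96-well plates, incubated 24 h, then exposed to drug at 10 µM for 48 h and processed per standard protocol. Absorbance read at 560 nm; growth percentage calculated for test wells relative to control wells.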

SR = test: Growth inhibition of human SR cells after 48 hrs by SRB assay; method in brief: as §2
MCF7 [4] = test: Cell cycle arrest in human MCF7 cells assessed as accumulation at S phase at 4 uM after 24 hrs by FACS analysis (reference value: 6.79%)
786-0 = test: Growth inhibition of human 786-0 cells after 48 hrs by SRB assay; details: 786-0, 48 h; method in brief: as §1
LOX IMVI = test: Growth inhibition of human LOXIMVI cells after 48 hrs by SRB assay; method in brief: as §1
A549 = test: Growth inhibition of human A549 cells after 48 hrs by SRB assay; details: A549, 48 h; method in brief: as §1
OVCAR-5 = test: Growth inhibition of human OVCAR5 cells after 48 hrs by SRB assay; method in brief: as §1
Hs-578T = test: Growth inhibition of human Hs578T cells after 48 hrs by SRB assay; method in brief: as §1
MOLT-4 = test: Growth inhibition of human MOLT4 cells after 48 hrs by SRB assay; details: MOLT-4, 48 h; method in brief: as §1
CAKI-1 = test: Growth inhibition of human Caki1 cells after 48 hrs by SRB assay; details: CAKI-1, 48 h; method in brief: as §1
SF-268 = test: Growth inhibition of human SF268 cells after 48 hrs by SRB assay; details: SF-268, 48 h; method in brief: as §1
KM12 = test: Growth inhibition of human KM12 cells after 48 hrs by SRB assay; details: KM12, 48 h; method in brief: as §1
HEp-2 = test: Cytotoxicity against human Hep2 cells after 48 hrs assessed as inhibition of cell growth at 10 uM after 48 hrs by SRB assay relative to control; details: HEp-2, 48 h, read-out: GI; method in brief: as §3
A498 = test: Growth inhibition of human A498 cells after 48 hrs by SRB assay; details: A498, 48 h; method in brief: as §1
IGROV-1 = test: Growth inhibition of human IGROV1 cells after 48 hrs by SRB assay; details: IGROV-1, 48 h; method in brief: as §1
RXF 393 = test: Growth inhibition of human RXF393 cells after 48 hrs by SRB assay; details: RXF 393, 48 h; method in brief: as §1
K562 = test: Growth inhibition of human K562 cells after 48 hrs by SRB assay; details: K562, 48 h; method in brief: as §1
MDA-MB-468 = test: Growth inhibition of human MDA-MB-468 cells after 48 hrs by SRB assay; details: MDA-MB-468, 48 h; method in brief: as §1
OVCAR-4 = test: Growth inhibition of human OVCAR4 cells after 48 hrs by SRB assay; details: OVCAR-4, 48 h; method in brief: as §1
CCRF-CEM = test: Growth inhibition of human CCRF-CEM cells after 48 hrs by SRB assay; method in brief: as §1
NCI-H460 = test: Growth inhibition of human NCI-H460 cells after 48 hrs by SRB assay; details: NCI-H460, 48 h; method in brief: as §1
T47D = test: Growth inhibition of human T47D cells after 48 hrs by SRB assay; method in brief: as §2
SNB-75 = test: Growth inhibition of human SNB75 cells after 48 hrs by SRB assay; details: SNB-75, 48 h; method in brief: as §2
SK-OV-3 = test: Growth inhibition of human SKOV3 cells after 48 hrs by SRB assay; details: SK-OV-3, 48 h; method in brief: as §2
UACC-62 = test: Growth inhibition of human UACC62 cells after 48 hrs by SRB assay; details: UACC-62, 48 h; method in brief: as §2
SNB-19 = test: Growth inhibition of human SNB19 cells after 48 hrs by SRB assay; method in brief: as §2
HCT-15 = test: Growth inhibition of human HCT15 cells after 48 hrs by SRB assay; details: HCT-15, 48 h; method in brief: as §1
MCF7 [5] = test: Cell cycle arrest in human MCF7 cells assessed as accumulation at G2/M phase at 4 uM after 24 hrs by FACS analysis (reference value: 34.88%)
COLO 205 = test: Cytotoxicity against human COLO205 cells after 48 hrs assessed as inhibition of cell growth at 10 uM after 48 hrs by SRB assay relative to control; details: COLO 205, 48 h, read-out: GI; method in brief: as §3
HT-29 = test: Growth inhibition of human HT-29 cells after 48 hrs by SRB assay; details: HT-29, 48 h; method in brief: as §1

COc1ccc(/C=C\c2cc(OC)c(OC)c(OC)c2)cc1OCC(=O)Nc1nc2ccc(F)cc2s1
GI50 (DU-145): 8.97 µM | GI50 (MDA-MB-435): 0.33 µM | Activity (MCF7 [1]): 44.28% | GI50 (NCI-H322M): inactive | GI50 (PC-3 [2]): 6.74 µM | GI50 (SK-MEL-5): 1.76 µM | GI50 (Malme-3M): 5.22 µM | GI50 (SF-295): 4.29 µM | GI50 (NCI-H23): 4.26 µM | GI50 (OVCAR-8): 7.15 µM | GI50 (SW-620): inactive | GI50 (MDA-MB-231): 9.34 µM | GI50 (SN12C): 4.61 µM | inhibition of growth at 10 µM (PC-3 [3]): 32% | GI50 (SR): 2.19 µM | Activity (MCF7 [4]): 13.64% | GI50 (786-0): 7.12 µM | GI50 (LOX IMVI): 3.23 µM | GI50 (A549): 5.99 µM | GI50 (OVCAR-5): inactive | GI50 (Hs-578T): inactive | GI50 (MOLT-4): 3.07 µM | GI50 (CAKI-1): 2.78 µM | GI50 (SF-268): 7.23 µM | GI50 (KM12): 4.78 µM | inhibition of growth at 10 µM (HEp-2): 64% | GI50 (A498): 6.25 µM | GI50 (IGROV-1): 4.17 µM | GI50 (RXF 393): 6.29 µM | GI50 (K562): 3.62 µM | GI50 (MDA-MB-468): 3.68 µM | GI50 (OVCAR-4): 7.3 µM | GI50 (CCRF-CEM): 3.7 µM | GI50 (NCI-H460): 4.36 µM | GI50 (T47D): 3.39 µM | GI50 (SNB-75): 4.39 µM | GI50 (SK-OV-3): 8 µM | GI50 (UACC-62): 4.05 µM | GI50 (SNB-19): inactive | GI50 (HCT-15): 8.19 µM | Activity (MCF7 [5]): 42.08% | inhibition of growth at 10 µM (COLO 205): 50% | GI50 (HT-29): 9.63 µM
